MrgX1 ag: agonists of human MrgX1 receptor, primary screen, HEK293 cells, Fluo-4 calcium flux; 0.44% of 310,000 active; Mas-related G-protein coupled receptor member X1 (Homo sapiens), Q96LB2; Fluo-4 calcium fluorescence, agonist mode; stronger effect = higher value; B-score at 10 µM;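 active = calcium response B-score plate-corrected fluorescence ratio at least 3 library SD, with starting fluorescence B-score inside 5 SD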
Target sequence (Q96LB2 whole entry, looked up): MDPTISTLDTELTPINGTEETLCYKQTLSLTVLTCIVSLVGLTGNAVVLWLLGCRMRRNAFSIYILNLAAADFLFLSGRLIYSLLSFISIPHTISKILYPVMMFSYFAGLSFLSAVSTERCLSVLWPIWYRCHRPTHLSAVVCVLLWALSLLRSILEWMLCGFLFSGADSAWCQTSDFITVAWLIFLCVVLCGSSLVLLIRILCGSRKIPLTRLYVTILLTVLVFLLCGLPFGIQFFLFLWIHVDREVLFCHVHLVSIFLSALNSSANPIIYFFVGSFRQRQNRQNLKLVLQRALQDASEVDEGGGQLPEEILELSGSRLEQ
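Material: MrgX1-expressing HEK293 cells / Dosing: compound as first of three additions / Incubation: overnight seeding, then 1 h dark dye loading / Signal: Fluo-4 NW calcium fluorescence / Evaluation: B-scored fluorescence response ratio / Benchmarks: positive and negative control wells on each plate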
MrgX1 antagonist: antagonists of human MrgX1 receptor, primary screen, HEK293 cells, Fluo-4 calcium flux; Mas-related G-protein coupled receptor member X1 (Homo sapiens), Q96LB2; BAM8-22 antagonism; stronger effect = lower value; 1.3% of 310,000 active; B-score at 10 µM;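 active = calcium-response B-score plate-corrected more than 3 library SD below zero, starting fluorescence within 5 deviations, no agonist response on first addition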;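 note: peak minus trough fluorescence over baseline after final BAM8-22 challenge near maximal dose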
RGS4 block: RGS4 inhibitors, primary screen, cell-based, HEK293 M3R inducible RGS4, calcium flux. Regulator of G-protein signaling 4 (Homo sapiens), P49798. Fluo-4 calcium flux; stronger effect = higher value; triggered by carbachol at its EC20. B-score at 10 µM. 0.45% of 310,000 active. AID 463165, 2010;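 active = B-score, a plate-corrected calcium signal, over three deviations above library mean, with baseline fluorescence within five deviations of library mean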;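 note: RGS4 expression induced by doxycycline in cells with stable M3 receptor; B-score is computed from the integrated fluorescence ratio over baseline after carbachol; higher B-score means a larger calcium signal and so more RGS4 inhibition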
Target sequence (P49798 whole entry, looked up): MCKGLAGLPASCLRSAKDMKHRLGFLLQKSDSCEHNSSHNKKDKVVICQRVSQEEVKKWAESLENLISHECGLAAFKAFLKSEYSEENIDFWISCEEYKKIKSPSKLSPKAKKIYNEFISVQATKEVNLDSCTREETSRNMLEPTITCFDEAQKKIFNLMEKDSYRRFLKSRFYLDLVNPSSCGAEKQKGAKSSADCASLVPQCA
MrgX1 allo act: positive allosteric modulators of MrgX1, primary screen, HEK293 cells, Fluo-4 calcium flux; Mas-related G-protein coupled receptor member X1 (Homo sapiens), Q96LB2; FDSS; stronger effect = higher value; B-score at 10 µM; 0.63% of 310,000 active; AID 588675, 2011;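 active = plate-corrected calcium response at least 3 library SD above typical, normal starting fluorescence, not activating the receptor alone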;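 note: compound read alongside a low EC10 to EC30 dose of BAM8-22 agonist; peak minus trough fluorescence over baseline measured at the second addition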
RGS4 act: RGS4 potentiators or activators, primary screen, cell-based, HEK293 M3R inducible RGS4, calcium flux; carbachol calcium flux Fluo4; stronger effect = lower value; B-score at 10 µM; 0.92% of 310,000 active; AID 463111, 2010;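 active = B-score of the integrated calcium signal more than 4 SD below the library mean, with starting fluorescence not abnormally high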;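 note: negative B-score means reduced calcium response which marks RGS4 activation or potentiation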
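System – HEK293 FlpIn-TREx cells, stable M3R, doxycycline-inducible RGS4 · Reagent – ECmax carbachol challenge · Times – compound preincubation 20 min at room temperature before agonist · Technique – Fluo4 fluorescence kinetic imaging of calcium · Measure – B score of integrated Fluo4 ratio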
An asterisk follows results filed as active; i = inactive; . = not tested or not shown. An excerpt weighted towards active compounds, which were near 3.5% of everything screened.

SMILES	MrgX1 ag	MrgX1 antagonist	RGS4 block	MrgX1 allo act	RGS4 act
CCC(C)(C)NC(=O)C(c1ccc(F)cc1)N(Cc1cccs1)C(=O)c1cnccn1 (stereo unspecified)	i	-5.3*	i	i	i
Cc1cc2ncn(-c3ncccc3[N+](=O)[O-])c2cc1C	27*	i	i	i	i
CCN(CC)C(=O)c1sc2nc(-c3cccs3)cc(-c3cccs3)c2c1N	i	-7.2*	i	i	i
Cc1cc(=O)oc2c3c(cc(OCC(=O)N[C@@H](Cc4ccccc4)C(=O)O)c12)OC(C)(C)CC3	i	i	i	i	i
Cc1cc([N+](=O)[O-])ccc1NC(=O)C(C)N1CCN(c2ccccn2)CC1 (stereo unspecified)	i	i	i	i	i
Cc1ccccc1NC(=O)C1C2CCCCC21 (stereo unspecified)	i	i	i	i	i
CCCCCn1nc(C)c(/C=N/NC(=O)c2ccoc2C)c1C	i	i	i	i	i
CCC(C)NC(=O)C1CCN(S(=O)(=O)c2cc([N+](=O)[O-])ccc2Cl)CC1 (stereo unspecified)	i	i	i	i	i
CCc1ccccc1N(C(=O)Cn1nnc2ccccc21)C(C(=O)NCCOC)c1ccco1 (stereo unspecified)	i	i	i	i	i
Fc1ccc(CNc2nc(-c3cccnc3)nc3ccccc23)cc1	35*	i	i	i	-7.1*
O=C(N/N=C/c1ccc([N+](=O)[O-])s1)c1ccccc1Br	i	-5.3*	i	i	i
O=[S@]1Oc2ccccc2-c2ccccc21	i	i	i	i	i
CCOC(=O)CCSc1nc(C(C)(C)C)cc(C(F)(F)F)c1C#N	i	i	i	i	-7.2*
CCOc1ncccc1C(=O)OCC(=O)Nc1cccc(S(N)(=O)=O)c1	i	i	i	i	i
COc1ccc2nc(NC(=O)/C=C/c3ccc4c(c3)OCO4)sc2c1	i	-6.3*	i	i	i
CCNC(=S)N(CCc1c(C)[nH]c2ccc(C)cc12)Cc1cccs1	i	i	i	i	i
Clc1ccccc1/C=N/c1cc(-c2ccccc2)nn1-c1ccccc1	i	-4.9*	i	i	i
CCOC(=O)N1CCC(NC(=O)c2ccc(CS(=O)c3cccc(Cl)c3)o2)CC1 (stereo unspecified)	i	i	i	i	i
Cc1c(Br)c([N+](=O)[O-])nn1CC(=O)N1CCCc2ccccc21	i	i	i	i	i
O=C(NC(=S)Nc1ccccc1N1CCCC1)c1cccs1	i	i	i	i	i
COc1ccc(/C=C2\SC(=O)N(CCNC(=O)Cc3coc4cc(C)ccc34)C2=O)cc1OC	i	i	i	i	-8.5*
COc1ccc(S(=O)(=O)Nc2ccccc2)cc1	i	i	i	i	i
Cn1ncc(Br)c1C(=O)NC1CCCCCCC1	.	.	i	.	i
CCOC(=O)Cc1csc(NC(=O)Cn2c(=O)oc3ccccc32)n1	i	i	i	i	i
CC(=O)c1ccc(-c2ccc(/C=C(/Sc3n[nH]c(C)n3)C(=O)O)o2)cc1	i	-4.8*	i	i	i
SMILES	MrgX1 ag	MrgX1 antagonist	RGS4 block	MrgX1 allo act	RGS4 act
CCc1ccc2nc(N(CCCN(C)C)C(=O)c3ccc(S(=O)(=O)N4CCCc5ccccc54)cc3)sc2c1	i	i	i	i	-7.3*
Cc1ccccc1OCC(=O)NCC(=O)OCc1ccc(Br)cc1	i	i	i	i	i
CCSCCc1nnc(NC(=O)Nc2cccc(C(F)(F)F)c2)s1	i	i	i	i	i
COc1ccc(CNC(=O)CNS(=O)(=O)c2cccs2)cc1	i	i	i	i	i
Cc1ccccc1N/N=C/c1c(C)nc2ccccn12	i	i	i	8.5*	i
Cc1ccc(C(C)C)c(OCC(=O)NCC(c2cccs2)N2CCOCC2)c1 (stereo unspecified)	28*	i	i	i	i
COc1cc(N(C)C)c([N+](=O)[O-])cc1C(=O)NC(C)CNc1ccc([N+](=O)[O-])cc1Cl (stereo unspecified)	i	-6.1*	i	i	i
OCCCCNCc1ccc(OCc2ccccc2Cl)cc1	i	i	i	i	-7*
O=S(=O)(Nc1ccccc1O)c1ccc(Cl)nc1	i	i	i	i	i
CCOC(=O)N1CCN(C(=O)CN(C)S(=O)(=O)c2ccc(OCC)cc2)CC1	i	i	i	i	i
COC(=O)c1ccc(Cn2nc(C)c([N+](=O)[O-])c2C)o1	i	i	i	i	i
O=C(O)c1cc(-c2ccc(/C=c3\sc4nc5ccc(Br)cc5n4c3=O)o2)ccc1Cl	42*	i	i	i	i
Cc1ccc(NC(=O)/C(Cl)=C/c2ccccc2)cc1C	i	i	i	9*	i
Cc1oc(-c2ccccc2Cl)nc1CN1CCCCC1c1cccnc1 (stereo unspecified)	41*	i	i	i	i
CCOC(=O)c1c(C)[nH]c(C(=O)OCc2ccccc2)c1C	i	i	i	i	i
CCOC(=O)C1(Cc2cccc(OC)c2)CCN(Cc2cnc(C)s2)CC1	i	i	i	i	i
O=C(CN1C(=O)S/C(=C\c2ccccn2)C1=O)Nc1ccccc1	i	i	i	i	i
NC(=O)CSC1=N/C(=C\c2ccco2)C(=O)N1c1ccc(OC(F)F)cc1	i	i	i	i	i
CCOc1ccccc1NC(=O)C1(S(=O)(=O)c2ccc(Cl)cc2)CC1	i	i	i	i	-7*
COc1ccc(S(=O)(=O)Nc2cccc(C)n2)c2ccccc12	i	i	i	i	i

Screens: PubChem BioAssay, Johns Hopkins Ion Channel Center
